# Experimental data from different studies.
# Lines come from different studies, so protocols differ.
# Target: Ephrin type-B receptor 1 (EPHB1, Homo sapiens, UniProt P54762)
# Sequence (P54762 18-984, as in one of the studies): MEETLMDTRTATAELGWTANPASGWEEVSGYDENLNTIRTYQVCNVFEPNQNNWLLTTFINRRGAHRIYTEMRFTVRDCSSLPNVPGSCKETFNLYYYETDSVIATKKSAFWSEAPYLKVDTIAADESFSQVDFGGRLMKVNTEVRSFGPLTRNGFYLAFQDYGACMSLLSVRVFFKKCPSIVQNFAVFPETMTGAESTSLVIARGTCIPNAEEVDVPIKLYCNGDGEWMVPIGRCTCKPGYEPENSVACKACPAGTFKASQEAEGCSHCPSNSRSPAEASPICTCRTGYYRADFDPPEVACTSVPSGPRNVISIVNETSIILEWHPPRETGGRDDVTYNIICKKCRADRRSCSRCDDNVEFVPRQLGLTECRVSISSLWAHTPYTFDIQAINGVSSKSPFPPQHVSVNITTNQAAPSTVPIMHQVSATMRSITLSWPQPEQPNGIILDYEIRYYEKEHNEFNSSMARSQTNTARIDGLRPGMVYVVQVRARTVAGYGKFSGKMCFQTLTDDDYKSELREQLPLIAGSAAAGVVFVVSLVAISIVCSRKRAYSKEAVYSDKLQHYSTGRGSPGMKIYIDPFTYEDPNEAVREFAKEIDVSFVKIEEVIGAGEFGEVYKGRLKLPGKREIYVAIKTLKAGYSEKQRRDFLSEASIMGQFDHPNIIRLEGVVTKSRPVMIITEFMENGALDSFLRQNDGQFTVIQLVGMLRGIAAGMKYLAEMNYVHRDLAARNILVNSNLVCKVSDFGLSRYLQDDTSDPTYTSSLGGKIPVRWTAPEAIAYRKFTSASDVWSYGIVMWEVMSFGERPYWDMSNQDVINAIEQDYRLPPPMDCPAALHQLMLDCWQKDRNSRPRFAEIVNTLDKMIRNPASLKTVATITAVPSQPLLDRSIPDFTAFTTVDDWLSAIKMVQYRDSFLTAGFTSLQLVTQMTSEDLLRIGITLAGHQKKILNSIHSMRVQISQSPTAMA
SMILES,effect on,mode,technique,concentration,quantity,result
CC(C)(C)c1cc(C=C(C#N)C#N)cc(Br)c1O,enzyme activity,inhibitor,,0.5 µM,remaining activity,114%
COc1ncccc1-c1cnn2ccc(N3CCN(C(=O)OC(C)C)CC3)nc12,binding,,competition with immobilised ligand,1 µM,remaining binding,100%
COc1cc(Nc2ncc(F)c(Nc3ccc4c(n3)NC(=O)C(C)(C)O4)n2)cc(OC)c1OC,binding,,competition with immobilised ligand,10 µM,inhibition,96%
Cc1nn(C)cc1-c1nc2c(N3CCN(Cc4ccc(Cl)cc4)CC3)c(Cl)cnc2[nH]1,binding,,competition with immobilised ligand,1 µM,remaining binding,100%
Cn1cc(-c2cc(F)cc(N3CCn4c(cc5c4CCCC5)C3=O)c2CO)cc(Nc2ccc(N3CCN(C4COC4)CC3)cn2)c1=O,enzyme activity,inhibitor,,0.1 µM,inhibition,6%
Nc1ncc(-c2nc(N3CCOCC3)nc(N3CCOCC3)n2)c(C(F)F)n1,cell-free assay,,competition with immobilised ligand,10 µM,remaining binding,98%
Cn1cncc1[C@](O)(COc1ccc(C#N)cc1-c1ccc(OC(F)(F)F)cc1)c1ccc(C#N)cc1,cell-free assay,,competition with immobilised ligand,1 µM,remaining binding,98%
O=c1[nH]c2ccccc2n1C1CCN(Cc2ccc(-c3[nH]c4cc5ncnc5cc4nc3-c3ccccc3)cc2)CC1,cell-free assay,,,0.5 µM,remaining signal,104%
C#Cc1n[nH]c2c(-c3cn([C@@H](C)c4ccccc4)c(=O)[nH]c3=O)cc(F)cc12,enzyme activity,inhibitor,,0.1 µM,inhibition,1.9%
Cn1cc(-c2cccc(N3CCc4c(sc5c4CC(C)(C)C5)C3=O)c2CO)cc(Nc2ccncn2)c1=O,enzyme activity,inhibitor,,1 µM,inhibition,4%
N#CC1(c2ccccn2)CCN(Cc2cc(C(=O)O)c(=O)n3ccccc23)CC1,cell-free assay,,competition with immobilised ligand,1 µM,remaining binding,100%
C#Cc1n[nH]c2c(-c3cn(C(C)c4ccccn4)c(=O)[nH]c3=O)cc(F)cc12 (stereo not drawn),enzyme activity,inhibitor,,1 µM,inhibition,4.9%
